Measured values from ChEMBL document CHEMBL1157317, “Vanillic acid glycoside and quinic acid derivatives from Gardeniae Fructus” (J Nat Prod, 2006).
Values after ≈ are worked out from the molar mass of the structure shown.

How the values were obtained:
[1] = test system: Radical scavenging activity; assay: Antioxidant activity assessed as DPPH free radical scavenging activity relative to control; type: functional
Summary of the method: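 Test samples in EtOH mixed with 100 µM ethanolic DPPH, incubated 30 min at 37 °C; absorbance read at 515 nm. Percent inhibition calculated against ethanol-treated control; IC50 taken as concentration scavenging 50% of DPPH radicals.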

[2] = Antioxidant activity assessed as superoxide anion scavenging activity by xanthine oxidase oxidation system relative to control; type: functional
Summary of the method: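 Superoxide produced by xanthine oxidase (1.4 × 10-8 units) with 0.1 mM xanthine in 40 mM sodium carbonate buffer pH 10.2 containing 0.1 mM EDTA, 50 µg/mL BSA and […]; 20 min at 25 °C, stopped with CuCl2. Formazan read at 560 nm; IC50 as concentration scavenging 50% of superoxide.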

[3] = Antioxidant activity assessed as inhibition of 2,2'-azobis(2-amidinopropane)dihydrochloride-induced lipid peroxidation at 3.125 ug/ml by ferric thiocyanate system relative to control; type: functional
Summary of the method: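 Linoleic acid emulsified in Tween, peroxidation induced by AAPH; oxidation followed by ferric thiocyanate method.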

[4] = molecular target: Human immunodeficiency virus type 1 integrase (Human immunodeficiency virus 1, UniProt Q7ZJM1); assay: Inhibition of HIV1 recombinant integrase expressed in Escherichia coli
Human immunodeficiency virus type 1 integrase, sequence (Q7ZJM1 whole entry): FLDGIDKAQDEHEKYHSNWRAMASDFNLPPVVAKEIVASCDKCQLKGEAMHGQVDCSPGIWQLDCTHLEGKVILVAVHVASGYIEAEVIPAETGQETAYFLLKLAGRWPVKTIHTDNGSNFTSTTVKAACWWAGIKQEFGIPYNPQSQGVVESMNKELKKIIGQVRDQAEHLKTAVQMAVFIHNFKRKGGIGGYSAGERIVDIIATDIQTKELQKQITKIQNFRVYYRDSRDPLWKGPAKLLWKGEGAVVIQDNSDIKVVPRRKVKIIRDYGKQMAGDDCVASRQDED

Compound: O=C(/C=C/c1ccc(O)c(O)c1)O[C@H]1[C@H](O)C[C@](O)(C(=O)O)C[C@H]1OC(=O)/C=C/c1ccc(O)c(O)c1
- IC50 [1]: 5.9 µg/mL (≈ 11.4 µM)
- IC50 [2]: 3.3 µg/mL (≈ 6.39 µM)
- inhibition [3]: 51.7%
- IC50 [4]: 10.5 µM

Compound: O=C(/C=C/c1ccc(O)c(O)c1)O[C@@H]1C[C@](O)(C(=O)O)C[C@@H](OC(=O)/C=C/c2ccc(O)c(O)c2)[C@H]1O
- IC50 [1]: 5.6 µg/mL (≈ 10.8 µM)
- IC50 [2]: 2.9 µg/mL (≈ 5.62 µM)
- inhibition [3]: 51.5%
- IC50 [4]: 11.4 µM

Compound: CCOC(=O)[C@@]1(O)C[C@@H](OC(=O)/C=C/c2ccc(O)c(O)c2)[C@H](O)[C@H](OC(=O)/C=C/c2cc(OC)c(O)c(OC)c2)C1
- IC50 [1]: 9.5 µg/mL (≈ 16.1 µM)
- IC50 [2]: 2.7 µg/mL (≈ 4.59 µM)
- inhibition [3]: 53.8%
- IC50 [4]: 80.5 µM

Compound: CCOC(=O)[C@]1(O)C[C@@H](O)[C@@H](OC(=O)/C=C/c2cc(OC)c(O)c(OC)c2)[C@H](OC(=O)/C=C/c2ccc(O)c(O)c2)C1
- IC50 [1]: 6.1 µg/mL (≈ 10.4 µM)
- IC50 [2]: 2 µg/mL (≈ 3.4 µM)
- inhibition [3]: 54.9%
- IC50 [4]: 73.9 µM

Compound: COC(=O)[C@]1(O)C[C@@H](O)[C@@H](OC(=O)/C=C/c2cc(OC)c(O)c(OC)c2)[C@H](OC(=O)/C=C/c2ccc(O)c(O)c2)C1
- IC50 [1]: 8.3 µg/mL (≈ 14.4 µM)
- IC50 [2]: 1.8 µg/mL (≈ 3.13 µM)
- inhibition [3]: 56%
- IC50 [4]: 33.8 µM

Compound: COC(=O)[C@@]1(O)C[C@@H](OC(=O)/C=C/c2ccc(O)c(O)c2)[C@H](O)[C@H](OC(=O)/C=C/c2cc(OC)c(O)c(OC)c2)C1
- IC50 [1]: 8.5 µg/mL (≈ 14.8 µM)
- IC50 [2]: 2.2 µg/mL (≈ 3.83 µM)
- inhibition [3]: 54.7%
- IC50 [4]: 41.1 µM

Compound: COc1cc(C(=O)O)ccc1O[C@@H]1O[C@H](COC(=O)/C=C/c2cc(OC)c(O)c(OC)c2)[C@@H](O)[C@H](O)[C@H]1O
- IC50 [1]: 22.7 µg/mL (≈ 42.3 µM)
- IC50 [2]: 46.3 µg/mL (≈ 86.3 µM)
- inhibition [3]: 38.4%
- IC50 [4]: > 186 µM

Compound: O=C1O[C@H]([C@@H](O)CO)C(O)=C1O [ASCORBIC ACID]
- IC50 [1]: 5.5 µg/mL (≈ 31.2 µM)
- IC50 [2]: > 50 µg/mL
- inhibition [3]: 44.1%

Compound: O=C(O)/C=C/c1ccc(O)c(O)c1 [CAFFEIC ACID]
- IC50 [1]: 3.2 µg/mL (≈ 17.8 µM)
- IC50 [2]: 0.5 µg/mL (≈ 2.78 µM)
- inhibition [3]: 54.1%

Compound: CCOC(=O)[C@]1(O)C[C@@H](O)[C@@H](O)[C@H](OC(=O)/C=C/c2ccc(O)c(O)c2)C1 [ETHYL CHLOROGENATE]
- IC50 [1]: 7.1 µg/mL (≈ 18.6 µM)
- IC50 [2]: 1 µg/mL (≈ 2.62 µM)
- inhibition [3]: 51.1%
- IC50 [4]: 116 µM

Compound: COC(=O)C1=CO[C@@H](O[C@@H]2O[C@H](CO)[C@@H](O)[C@H](O)[C@H]2O)[C@@H]2C(CO)=CC[C@H]12 [GENIPOSIDE]
- IC50 [1]: > 50 µg/mL
- IC50 [2]: > 50 µg/mL
- inhibition [3]: 2%
- IC50 [4]: > 257 µM

Compound: O=C(O)C1=CO[C@@H](O[C@@H]2O[C@H](CO)[C@@H](O)[C@H](O)[C@H]2O)[C@@H]2C(CO)=CC[C@H]12 [GENIPOSIDIC ACID]
- IC50 [1]: > 50 µg/mL
- IC50 [2]: > 50 µg/mL
- inhibition [3]: 4.8%
- IC50 [4]: > 267 µM

Compound: O=c1c(O[C@@H]2O[C@H](CO)[C@@H](O)[C@H](O)[C@H]2O)c(-c2ccc(O)c(O)c2)oc2cc(O)cc(O)c12 [ISOQUERCETIN]
- IC50 [1]: 16.6 µg/mL (≈ 35.7 µM)
- IC50 [2]: 3.4 µg/mL (≈ 7.32 µM)
- inhibition [3]: 49.9%

Compound: O=C(O)c1ccc(O)c(O)c1 [PROTOCATECHUIC ACID]
- IC50 [1]: 6.9 µg/mL (≈ 44.8 µM)
- IC50 [2]: 13 µg/mL (≈ 84.3 µM)
- inhibition [3]: 38.1%

Compound: O=c1c(O)c(-c2ccc(O)c(O)c2)oc2cc(O)cc(O)c12 [QUERCETIN]
- IC50 [1]: 5.9 µg/mL (≈ 19.5 µM)
- IC50 [2]: > 50 µg/mL
- inhibition [3]: 54.2%

Compound: Oc1ccc(/C=C/c2cc(O)cc(O)c2)cc1 [RESVERATROL]
- IC50 [1]: 17.1 µg/mL (≈ 74.9 µM)
- IC50 [2]: 37.9 µg/mL (≈ 166 µM)
- inhibition [3]: 39.1%

Compound: VITAMIN E [listing 1 of 2 here]
- IC50 [1]: 9.4 µg/mL
- IC50 [2]: > 50 µg/mL

Compound: VITAMIN E [listing 2 of 2 here]
- inhibition [3]: 61.2%
